One may read the inhibition as the drop in the measured response relative to a control, in per cent.

Fewer than 10 of roughly 2,400 compounds were called active. Not all results are given here. A number with no mark means an inactive call.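 The calls were made as follows: active = average inhibition across replicates above the hit cutoff set in the earlier primary screen; inactive = the rest.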

Chain of Procathepsin L (Homo sapiens) (P07711 whole entry, looked up): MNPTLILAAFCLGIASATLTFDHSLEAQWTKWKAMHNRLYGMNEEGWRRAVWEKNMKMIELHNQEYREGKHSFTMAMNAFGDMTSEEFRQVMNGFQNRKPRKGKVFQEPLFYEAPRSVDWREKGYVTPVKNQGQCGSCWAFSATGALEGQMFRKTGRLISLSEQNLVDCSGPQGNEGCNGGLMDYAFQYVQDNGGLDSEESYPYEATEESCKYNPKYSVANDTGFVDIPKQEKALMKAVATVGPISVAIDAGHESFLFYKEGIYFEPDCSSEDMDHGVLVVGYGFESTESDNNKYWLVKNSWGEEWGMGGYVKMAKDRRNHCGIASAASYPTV

The target in this assay is Procathepsin L (Homo sapiens) (UniProt P07711). As to the kind of experiment: cathepsin L1 inhibitors, retest, confirmation, counter-screen for PFM18AAP inhibitor project, biochemical, QFRET, triplicate (AID 2178).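 Also: 0% = median of test compound wells and 100% = Z-Phe-Ala-diazomethylketone 1 µM.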 Particulars: purified cathepsin L1, Z-Leu-Arg-MCA fluorescence; at 5.96 µM; active compounds read high. The method, boiled down:
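Test system: purified recombinant cathepsin L1 enzyme; measure: percent inhibition from fluorescence change; benchmarks: Z-Phe-Ala-diazomethylketone control wells; also added: Z-Leu-Arg-MCA fluorogenic substrate; incubation: 30 min compound preincubation, then 90 min with substrate, 25 °C; repeats: triplicate; measured by: fluorescence of released MCA at 0 and 90 min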
On to `CCn1ccnc1CNC(=O)CC1C(=O)NCCN1Cc1ccc(F)cc1Cl` (stereo unspecified), for which the inhibition is -3.42%.

Turning to `COc1cc(/C=N/NC(=S)Nc2cccnc2)cc(OC)c1O`, the inhibition was -3.45%.

Turning to `Cn1c(=O)[nH]c(=O)c2c1[nH]c(=S)n2Cc1ccccc1`, the inhibition is -1.96%.

As to `CC1CCN(C(=O)c2ccc3c(c2)NC(=O)CN3)CC1`, the inhibition was -3.71%.

On to `O=C(O)c1cccc(NC(=S)N/N=C/c2c[nH]c3ccccc23)c1`, for which the inhibition was -2.87%.

As for `O=C(Nc1cccc([N+](=O)[O-])c1)Nn1cnnc1`, the inhibition is -5.02%.

Consider `COc1cc(/C=N\Nc2ccc([N+](=O)[O-])cn2)ccc1OCC(=O)O`, for which the inhibition is 6.51%.

With `CC(C)c1ccc(NC(=S)NNc2ccc(Cl)c(C(=O)O)c2)cc1`, the inhibition is -5.45%.

For the compound `Cc1nc2ccc(S(=O)(=O)NCC(=O)O)cc2s1`, the inhibition was -0.46%.

In the case of `O=C(CSc1ncn[nH]1)Nc1ccnc2ccccc12`, the inhibition is -0.72%.

`CCOc1cccc(/C=N/NC(=S)NCCN2CCOCC2)c1O`: the inhibition was 3.05%.

With `CCOc1ccc(C2C3=C(CCCC3=O)N(CC(=O)O)C3=C2C(=O)CCC3)cc1`, the inhibition is 0.31%.

In the case of `COc1cc(/C=C2/C(=O)NN(c3cccc(Cl)c3)C2=O)cc(Br)c1O`, the inhibition was -3.26%.

For the compound `O=C(CO/N=C/c1ccccc1O)NNC(=O)c1ccccc1Cl`, the inhibition was -40.2%.

With `COc1ccc2c(c1)C(C)=CC(C)(C)N2C(=O)Nc1ccccc1`, the inhibition is 0.44%.

Regarding `Oc1ccc(N2CCN(C(=S)NCc3ccccc3)CC2)cc1`, the inhibition is 0.35%.

For the compound `Cc1ccc2nc(-c3cccc(Br)c3)cc(C(=O)Nn3cnnc3)c2c1`, the inhibition is -9.17%.

For `CN(C)c1ccc(C(CC(=O)O)C(=O)O)cc1` (stereo unspecified), the inhibition is -7.14%.

As to `CC(OC(=O)c1ccc2noc(-c3ccccc3)c2c1)C(N)=O` (stereo unspecified), the inhibition is 2.03%.

Take `NC(=O)C1CCN(C(=O)/C(=C/c2ccco2)NC(=O)c2ccccc2)CC1`: the inhibition is -6.56%.

Turning to `Cc1cccc(NC(=O)c2sc3nc(N4CCOCC4)c4c(c3c2N)CCCC4)c1`, the inhibition is -1.63%.

On to `CSc1n[nH]c(=S)n1N`, for which the inhibition is -0.69%.

Consider `CC(C)(C)NC(=O)C(c1ccncc1)N(C(=O)CNC(=O)c1ccco1)c1ccc2c(c1)OCO2` (stereo unspecified), for which the inhibition is -6.31%.

Take `Cc1nc2nc[nH]n2c(=O)c1C/C=C/c1ccccc1`: the inhibition is -4.98%.

For the compound `COc1ccc(N/C=C(\C2OC(=O)c3ccccc32)[N+](=O)[O-])cc1` (stereo unspecified), the inhibition is -5.34%.

Consider `c1ccc2c(c1)OCC(c1nn3cnnc3s1)O2` (stereo unspecified), for which the inhibition is 2.86%.

In the case of `COc1cc(/C=N/Nc2nn3cnnc3c3ccccc23)cc(OC)c1OC`, the inhibition is 3.85%.

Take `ClC1(Cl)CC1CSc1ncn[nH]1` (stereo unspecified): the inhibition is -4.69%.

`S=c1[nH]nc2c3c4c(sc3ncn12)CCCC4`: the inhibition is -1.23%.

Turning to `Cc1ccc(-c2noc(CC(c3ccccc3)c3ccccc3)n2)cc1`, the inhibition is 2.35%.

Take `CC(/C=C/C1(O)C(C)CC(=O)CC1(C)C)OC1OC(CO)C(O)C(O)C1O` (stereo unspecified): the inhibition was -6.26%.

Take `Cc1cc2c(C)nc(N/N=C/c3ccccc3)nc2o1`: the inhibition was 3.67%.

Regarding `O=C1CCCCN1CCCC(=O)N1CCCC(Nc2ccc(F)cc2)C1` (stereo unspecified), the inhibition was -1.53%.

In the case of `O=c1nc(N/N=C/c2ccco2)cn[nH]1`, the inhibition is 8.33%.

Turning to `O=C(COc1ccc([N+](=O)[O-])cc1Cl)Nn1cnnc1`, the inhibition was -1.51%.

Turning to `O=C(Nc1ccccc1Cl)Nn1cnnc1`, the inhibition was -5.2%.

`COc1ccc(OC)c(Nc2nc(-c3ccc(O)c(O)c3)cs2)c1`: the inhibition is 4.97%.

`Cc1cc2nc3c(=O)n(Cc4ccccc4)c(=O)[nH]c3nc2cc1N`: the inhibition was 2.68%.

`Cc1cc(-c2ccc(/C=N/n3cnnc3)o2)c([N+](=O)[O-])cc1C`: the inhibition was 1.38%.

As for `O=C(CC(n1cncn1)C(Cl)(Cl)Cl)c1ccc([N+](=O)[O-])cc1` (stereo unspecified), the inhibition is 1.47%.

In the case of `Cc1ccc(Cl)cc1-c1ccc(/C=N/n2cnnc2)o1`, the inhibition was 3.57%.

With `COc1cc(S(=O)(=O)Nc2ncn[nH]2)ccc1Cl`, the inhibition was 0.28%.

For the compound `O=[N+]([O-])c1ccc(N2CCN(c3ccc(O)cc3)CC2)c(Cl)c1`, the inhibition is 0.99%.

Turning to `COc1cccc2cc(-c3cc(=O)oc4cc(C)c(O)cc34)oc12`, the inhibition is -0.83%.

As for `CC(=O)N(c1ccc2oc(=O)sc2c1)S(=O)(=O)c1ccc(C)cc1`, the inhibition is -0.05%.

Regarding `O=S(=O)(c1ccc(NC(=S)NN=C(C2CC2)C2CC2)cc1)N1CCOCC1`, the inhibition is 0.19%.

On to `COc1cc(NC(=S)N2CCCC(C)C2)c(OC)cc1Cl` (stereo unspecified), for which the inhibition was -10.4%.

With `Cc1ccsc1/C=N/Nc1ccc(Cl)nn1`, the inhibition was 0.84%.

For the compound `COc1ccccc1-c1nnc(SCC(=O)Nc2cc(C)on2)o1`, the inhibition is 8.93%.

`O=C(N/N=C/c1ccc(O)c(O)c1)C1c2ccccc2Oc2ccccc21`: the inhibition was -5.02%.

As for `O=C(CN1CCN(S(=O)(=O)c2cc(Cl)ccc2Cl)CC1)c1ccc(O)c(O)c1`, the inhibition is -1.56%.

As to `O=C(Cn1c[n+](CC(=O)c2ccc([N+](=O)[O-])cc2)cn1)c1ccc([N+](=O)[O-])cc1`, the inhibition was 13.7%.

Take `Cc1ccc(NC(=O)c2c(NC(=O)CCC(=O)O)sc3c2CCCCC3)cc1`: the inhibition was 5.04%.

`CC/C(C)=N/Nc1nc2sc3c(c2c(=O)[nH]1)CC(C)(C)OC3`: the inhibition is 2.48%.

`Cn1sc(=O)c2cc(S(=O)(=O)NC3CC3)ccc21`: the inhibition is -0.58%.

For the compound `CCOc1ccc(-n2c(O)c(/C=N/Nc3nnc(C)c(=O)[nH]3)c3ccccc3c2=O)cc1`, the inhibition is -0.55%.

Regarding `Oc1cccc(/C=N/Nc2ccc(Cl)nn2)c1O`, the inhibition is 2.12%.

For the compound `Cc1c(CC(=O)N2CCN(C(=O)C3COc4ccccc4O3)CC2)c(=O)oc2c(O)c(O)ccc12` (stereo unspecified), the inhibition is 0.56%.

As for `O=C(CSC(=S)N1CCOCC1)c1cc(Br)cc(Br)c1O`, the inhibition was -2.37%.

For `CNC(=O)c1c(NC(NC(=O)c2ccco2)C(=O)c2ccc(Cl)cc2)sc2c1CCCC2` (stereo unspecified), the inhibition was -3.32%.

Take `N#CCC(=O)N/N=C/c1ccc(SCC(=O)Nc2ccccc2)o1`: the inhibition was -1.02%.

Source of the values: PubChem BioAssay AID2178 (The Scripps Research Institute Molecular Screening Center, 2009).
